This is one part of a sample in which hits are shown more often than they occur.
Avidin fluor – green autofluorescence of compounds with avidin beads – biophysical, 488/530 nm, flow cytometry, artefact control, profiling panel. AID 1775, 2009. 220,000 tested, 0.38% active. compound fluorescence 488/530 nm; stronger effect = higher value. fluorescence (KMESF) at 10 µM; in the data active = fluorescence above about 47
PKD1 inh – inhibitors of human PKD1 kinase, biochemical, fluorescence polarization | PKD1 kinase fluorescence polarization assay | Serine/threonine-protein kinase D1 (Homo sapiens), Q15139 | 200,000 tested, 0.056% active | inhibition, % (test concentration not listed)
ABCB1 block – ABCB1 efflux pump inhibitors, primary screen, cell-based, multiplex, flow cytometry, ABCG2 counter-screen | ATP-dependent translocase ABCB1 (Homo sapiens), P08183 | CCRF-Adr cells, JC-1 efflux | inhibition, % at 6.6 µM | 190,000 tested, 0.067% active | AID 1326, 2008; in the data active = inhibition above about 40%;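 also: 0% = vehicle and 100% = reference inhibitor; higher value means more JC-1 retained so stronger ABCB1 efflux block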
Target sequence (P08183 whole entry, looked up): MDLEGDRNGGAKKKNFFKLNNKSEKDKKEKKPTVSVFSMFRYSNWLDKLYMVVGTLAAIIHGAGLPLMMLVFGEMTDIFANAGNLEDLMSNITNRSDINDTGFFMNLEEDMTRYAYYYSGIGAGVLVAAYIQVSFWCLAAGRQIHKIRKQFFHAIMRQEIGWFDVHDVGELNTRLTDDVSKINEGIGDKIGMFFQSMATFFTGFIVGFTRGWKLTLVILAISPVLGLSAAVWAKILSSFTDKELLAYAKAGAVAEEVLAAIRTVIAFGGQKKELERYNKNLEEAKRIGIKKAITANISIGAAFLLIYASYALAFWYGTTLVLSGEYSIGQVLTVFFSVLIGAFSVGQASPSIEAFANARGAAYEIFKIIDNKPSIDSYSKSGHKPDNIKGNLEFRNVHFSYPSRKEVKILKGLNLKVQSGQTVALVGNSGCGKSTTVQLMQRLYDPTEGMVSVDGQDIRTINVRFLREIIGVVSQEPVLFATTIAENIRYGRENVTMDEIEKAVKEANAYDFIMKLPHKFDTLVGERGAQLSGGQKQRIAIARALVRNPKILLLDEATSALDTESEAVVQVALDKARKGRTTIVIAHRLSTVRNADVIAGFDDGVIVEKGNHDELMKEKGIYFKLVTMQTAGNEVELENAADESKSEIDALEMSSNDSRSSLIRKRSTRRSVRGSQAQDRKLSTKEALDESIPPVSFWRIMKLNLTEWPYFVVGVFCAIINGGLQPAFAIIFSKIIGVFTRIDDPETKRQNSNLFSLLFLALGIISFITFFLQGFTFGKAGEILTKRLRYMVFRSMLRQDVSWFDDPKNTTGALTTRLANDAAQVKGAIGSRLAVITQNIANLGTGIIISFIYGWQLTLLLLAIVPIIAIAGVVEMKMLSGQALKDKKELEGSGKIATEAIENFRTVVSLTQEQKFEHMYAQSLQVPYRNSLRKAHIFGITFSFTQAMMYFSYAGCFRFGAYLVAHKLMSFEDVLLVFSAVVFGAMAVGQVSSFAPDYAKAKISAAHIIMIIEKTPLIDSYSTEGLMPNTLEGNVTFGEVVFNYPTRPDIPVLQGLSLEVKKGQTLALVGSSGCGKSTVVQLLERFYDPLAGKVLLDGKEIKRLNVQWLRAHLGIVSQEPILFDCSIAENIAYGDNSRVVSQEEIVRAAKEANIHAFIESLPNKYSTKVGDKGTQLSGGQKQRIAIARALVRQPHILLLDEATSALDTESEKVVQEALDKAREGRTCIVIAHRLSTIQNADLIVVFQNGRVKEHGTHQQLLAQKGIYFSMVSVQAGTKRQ
GSH fluor – compound fluorescence on glutathione beads, profiling panel, artefact control, biophysical, 488/530 nm, flow cytometry | GSH beads flow cytometry, compound fluorescence 488/530 nm; stronger effect = higher value | 190,000 tested, 0.25% active | AID 1776, 2009 | fluorescence (KMESF) at 10 µM; in the data active = fluorescence above about 89;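 also: glutathione beads carrying GST-tagged Bcl family fusion proteins plus one bare bead set; values are compound well signal with DMSO vehicle wells as background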
Lmaj promast – Leishmania major promastigote growth inhibition, primary screen; Leishmania major promastigotes, resazurin fluorescence viability; inhibition, % at 10 µM; 200,000 tested, 9% active;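 also: promastigotes grown with compound for 44 hours at 28 °C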
ABCG2 inh – ABCG2 efflux pump inhibitors, primary screen, multiplex with ABCB1, IgMXP3 cells, flow cytometry. Broad substrate specificity ATP-binding cassette transporter ABCG2 (Homo sapiens), Q9UNQ0. JC-1 efflux. inhibition, % at 6.6 µM. 190,000 tested, 0.1% active. AID 1325, 2008;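 active = inhibition above 80%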;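 also: 0% = DMSO and 100% = nicardipine control wells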
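Test system: ABCG2 IgMXP3 and barcoded ABCB1 CCRF-Adr cell mix; Schedule: cells with compound and JC-1, 10 min at 25 °C, rotating, no wash; Technique: flow cytometry of retained JC-1 fluorescence; Measure: % inhibition of efflux relative to nicardipine and DMSO; Controls: nicardipine high and DMSO low controls.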
An asterisk follows results filed as active; nt = no result shown. Rule as the data show it, unless noted: active = inhibition above about 50%; inactive = the rest.

SMILES | Avidin fluor | PKD1 inh | ABCB1 block | GSH fluor | Lmaj promast | ABCG2 inh
Cc1ccc2nc(NC(=O)c3ccc(OCC4CCCO4)cc3)sc2c1 (configuration not stated) | 2 | 8 | 0 | 10 | 3 | -6
Cc1csc(N/N=C/c2ccccn2)n1 | 9 | -5 | 0 | 25 | 95* | 5
COc1ccc(S(=O)(=O)Nc2ccccn2)c(C)c1C | 36 | -3 | 0 | 12 | -4 | 0
Cc1cc(C)cc(NC(=O)Cn2ncn3c(cc4ccccc43)c2=O)c1 | 7 | 4 | 0 | 53 | 0 | 2
OCC1CCCN(Cc2ccc(-c3ccccc3)cc2)C1 (configuration not stated) | 24 | 13 | 0 | 26 | 96* | 0
COC(=O)c1ccc(C#Cc2ccccc2)o1 | 3 | nt | nt | nt | nt | nt
COc1cc(C2C(C#N)=C(N)OC3=C2C(=O)CC(C)(C)C3)ccc1OCCN1CCOCC1 (configuration not stated) | 7 | nt | nt | nt | nt | nt
CCOc1ccc(-c2nnc(NC(=O)c3ccc(OCC(C)C)c(OC)c3)o2)cc1 | 10 | -9 | 0 | 14 | 98* | -5
Cc1ccc([N+](=O)[O-])cc1NC(=O)CN(C(=O)c1ccccc1Cl)C1CCCCC1 | 2 | -2 | 3 | 11 | 34 | 29
CC(=O)Nc1ccc(Nc2ncnc3c2cnn3-c2ccc(C)cc2C)cc1 | 8 | -6 | 0 | 5 | 68* | 0
CCCOc1ccc(C(C)(O)CN2CCOCC2)cc1 (configuration not stated) | 34 | -4 | 0 | 13 | 1 | 1
CCCN(CCC)CCCOC(=O)c1ccc(Cl)cc1Cl | 30 | -2 | 0 | 23 | 90* | -1
N#CC1=C(N)NC(SCc2ccc(Cl)cc2)=C(C#N)C12CCCCC2 | 34 | -2 | 0 | 14 | 99* | 0
CC1CCN(CCOCCOc2ccccc2-c2ccccc2)CC1 | 5 | 7 | 1 | 10 | 83* | 1
CN1CCN(C(=O)C(C(=O)c2ccc(F)cc2)n2ccccc2=O)CC1 (configuration not stated) | 59* | 0 | -1 | 35 | -4 | -7
COC(=O)c1ccc(-c2ccc(OC)c([C@H]3[C@H]4C=CC[C@@H](C)[C@@H]4C(=O)N3Cc3ccccc3)c2)cc1 | 7 | nt | nt | nt | nt | nt
Cc1cccc(NC(=O)CC23CC4CC(C2)CC(n2nnc(C)n2)(C4)C3)c1 | 10 | -2 | 4 | 5 | 55* | 18
Cc1cc(C)c(S(=O)(=O)Nc2ccc3c(c2)CCC3)c(C)c1 | 16 | -13 | 1 | 4 | 91* | 37
CCOC(=O)CNC(=O)CSc1nnc(-c2ccccc2OC)n1CC | 20 | 13 | 1 | 34 | -7 | -1
Cc1ccc2nc(C)cc(NCCO)c2c1 | 9 | -10 | 0 | 5 | 33 | 0
CCOc1ccc(Nc2cc(C)nc(-n3nc(C)cc3C)n2)cc1 | 19 | -3 | 1 | 23 | 90* | 44
COCCNC(=O)C(c1ccncc1)N(Cc1ccccc1)C(=O)Cn1nnc2ccccc21 (configuration not stated) | 9 | 7 | -1 | 24 | -1 | -4
Cc1cc(C)n(-c2ccc(C(=O)Nc3ccc(C)c(S(=O)(=O)N(C)C)c3)cc2)n1 | 13 | -5 | 1 | 9 | 53* | 4
Cn1c(C(=O)NCCc2c[nH]c3ccccc23)cc2sccc21 | 5 | 0 | 1 | 27 | 14 | 7
COCC(=O)N/N=C(\C)CC(=O)NCc1ccco1 | 6 | -2 | 0 | 20 | -5 | 4
SMILES | Avidin fluor | PKD1 inh | ABCB1 block | GSH fluor | Lmaj promast | ABCG2 inh
CC(C)c1cc(NCC2CCCO2)n2c(nc3ccccc32)c1C#N (configuration not stated) | 10 | 0 | 5 | 35 | 57* | 5
CCN(CC)S(=O)(=O)c1cccc(NC(=O)CNC2CCCCCC2)c1 | 7 | nt | nt | nt | nt | nt
C=C(C)C1CC=C(C)/C(=N\NC(=O)CNc2cccc3ccccc23)C1 (configuration not stated) | 11 | 3 | -1 | 11 | 0 | -1
CCc1nnc(N/N=C/c2ccc(N3CCC(C)CC3)c([N+](=O)[O-])c2)n1N | 3 | -12 | 1 | 5 | 73* | 9
COc1ccc(NC2=NCC(Cc3ccc(Br)cc3)S2)cc1 (configuration not stated) | 3 | -2 | 1 | 9 | 88* | 1
CC(C)(C)NC(=O)c1cc([N+](=O)[O-])ccc1N1CCCCC1 | 24 | -7 | 0 | 11 | -2 | 32
N#C/C(=C\c1ccc(OCc2cccc(C(=O)O)c2)cc1)C(=O)NCc1ccco1 | 7 | nt | nt | nt | nt | nt
Cc1nc(N)c(C#N)c(-c2ccccc2)c1C | 5 | 0 | 1 | 23 | -2 | 4
Cc1ccc(Cn2nnc3c(=O)n(CC(=O)N4CCN(c5ccccc5)CC4)cnc32)cc1 | 8 | 4 | 0 | 28 | 32 | 1
N/C(=N\OC(=O)c1ccccc1Cl)c1ccccc1 | 9 | 9 | 1 | 35 | 0 | 5
CC(=O)Nc1nc(-c2ccc(Cl)cc2)ns1 | 5 | 4 | 0 | 10 | 0 | 0
COCC(=O)Nc1ccccc1Br | 12 | 1 | 0 | 5 | 54* | -5
Brc1ccc2c(c1)C(c1ccc(N3CCOCC3)cc1)=NNC(c1cccs1)=N2 | 16 | -7 | 0 | 16 | 78* | 3
Cc1cc(C)c(S(C)(=O)=O)c(Oc2ccc(C(C)(C)C)cc2)n1 | 8 | 6 | 0 | 13 | 3 | 3
C=CCNCCCCOc1c(Cl)cc(C)cc1Br | 35 | -1 | 0 | 21 | 99* | 0
CCN(CC)S(=O)(=O)c1ccc(NC(=O)Nc2cccc(C(F)(F)F)c2)cc1 | 3 | -7 | 0 | 16 | 2 | 0
CCC(C)n1c(/C=C/c2ccccc2)nc2ccccc21 (configuration not stated) | 15 | -4 | 2 | 8 | 93* | 13
Cc1nc2cc(N=NC3=C(O)CCCC3=O)ccc2s1 | 6 | 4 | 0 | 16 | -4 | 2
O=C(NCc1ccc(F)cc1)C(=O)NCC1OCCN1C(=O)c1cccs1 (configuration not stated) | 15 | -11 | 0 | 15 | -5 | 0

Bioassay records deposited in PubChem BioAssay by several laboratories.
